Experimental findings from ChEMBL document CHEMBL1649230, “Aryl rhodanines specifically inhibit staphylococcal and enterococcal biofilm formation” (Antimicrob Agents Chemother, 2009) are described below.

Some results are limits rather than exact numbers.

The test system of assay [1] is Staphylococcus aureus. The assay is described as follows: Antimicrobial activity against Staphylococcus aureus ATCC 35556 assessed as inhibition of bacterial biofilm formation after 18 hrs by broth microdilution method in presence of 20 ug/ml fibronectin. It counts as functional. In a few lines: (§1)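 Polystyrene 96-well wells precoated with 100 μl fibronectin or fibrinogen (0–20 μg protein/ml) for 24 h at 4°C. Wells then washed with sterile water. The standard MBIC biofilm assay followed: 0.5× TSB with 1% glucose, 2% DMSO, 18 h at 37°C, crystal violet read at OD600.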

Assay [2] deals with Staphylococcus aureus. Briefly: Antimicrobial activity against Staphylococcus aureus ATCC 35556 assessed as inhibition of bacterial biofilm formation after 18 hrs by broth microdilution method in presence of 1 ug/ml fibrinogen. It counts as functional. In a few lines: as §1
Background: In broth dilution the organism is exposed to a series of concentrations in liquid medium.

Assay [3] deals with Staphylococcus aureus. Briefly: Antimicrobial activity against Staphylococcus aureus ATCC 35556 assessed as inhibition of bacterial biofilm formation after 18 hrs by broth microdilution method in presence of 20 ug/ml fibrinogen. The class given is functional. In outline: as §1
The subject of assay [4] is Enterococcus faecalis. The assay is described as follows: Antimicrobial activity against vancomycin-resistant Enterococcus faecalis ATCC 51575 assessed as inhibition of bacterial biofilm after 18 hrs by broth microdilution method. The class given is functional. In outline: (§2)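 Biofilm MBIC on tissue culture-treated polystyrene 96-well plates. Twofold dilutions, 0.2 to 100 μM final, with 2% DMSO final. Inoculum was an overnight culture diluted 1:100 (~5 × 10^6 cells/well) in 0.5× TSB plus 1% glucose, grown 18 h at 37°C. Wells washed, heat-fixed 60°C 60 min, stained with 0.06% crystal violet, OD600 read. MBIC is the lowest concentration giving ≥80% inhibition versus untreated; geometric mean of ≥3 experiments.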

The test system of assay [5] is Enterococcus faecalis. Briefly: Antimicrobial activity against Enterococcus faecalis ATCC 51575 on medical grade silicone disk assessed as inhibition of bacterial biofilm after 18 hrs by broth microdilution method. The class given is functional.
Assay [6] has as its system Enterococcus faecalis. Briefly: Antimicrobial activity against vancomycin-resistant Enterococcus faecalis isolate F177 on medical grade silicone disk assessed as inhibition of bacterial biofilm after 18 hrs by broth microdilution method. The class given is functional. In a few lines: (§3)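 Medical-grade silicone disks glued to 24-well plate bottoms. Compound added to a 1:100 overnight-culture inoculum (0.5× TSB, 1% glucose) at 2% DMSO final; ≥3 wells each, ~18 h at 37°C. Washed with water, heat-fixed 60°C 60 min, stained with 0.06% crystal violet, eluted with 30% acetic acid, OD600 read. Repeated ≥3 times.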

The subject of assay [7] is Staphylococcus aureus. The assay is described as follows: Antimicrobial activity against hospital acquired methicillin-resistant Staphylococcus aureus isolate 47263 assessed as inhibition of bacterial biofilm after 18 hrs by broth microdilution method. It counts as functional. In a few lines: as §2
Assay [8] relates to Staphylococcus aureus. Briefly: Antimicrobial activity against hospital acquired methicillin-resistant Staphylococcus aureus isolate 58336 assessed as inhibition of bacterial biofilm after 18 hrs by broth microdilution method. The class given is functional. In a few lines: as §2
Assay [9] deals with Staphylococcus aureus. Briefly: Antimicrobial activity against community acquired Staphylococcus aureus NCTC 8325 assessed as inhibition of bacterial biofilm after 18 hrs by broth microdilution method. The class given is functional. In a few lines: (§4)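 Static biofilm in tissue culture-treated polystyrene 96-well plates in 0.5× TSB with 1% glucose. Overnight culture diluted 1:100 gives about 5 × 10^6 cells/well. Compound 2-fold series, final 0.2–100 μM, 2% DMSO. Incubated 18 h at 37°C. Washed, heat-fixed 60°C for 60 min, stained with 0.06% crystal violet, read at OD600. MBIC is the lowest concentration giving ≥80% inhibition versus untreated. Geometric mean of ≥3 independent experiments.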

For assay [10], the system named is Staphylococcus aureus. The assay is described as follows: Antimicrobial activity against community acquired methicillin-resistant Staphylococcus aureus isolate 23542 assessed as inhibition of bacterial biofilm after 18 hrs by broth microdilution method. It counts as functional. In outline:
as §2

Assay [11] has as its system Staphylococcus epidermidis. Briefly: Antimicrobial activity against coagulase-negative Staphylococcus epidermidis isolate WTBF-48 assessed as inhibition of bacterial biofilm after 18 hrs by broth microdilution method. It counts as functional. In outline:
as §4

In assay [12] the test system is Staphylococcus epidermidis. Briefly: Antimicrobial activity against coagulase-negative Staphylococcus epidermidis isolate WTBF-46 assessed as inhibition of bacterial biofilm after 18 hrs by broth microdilution method. It counts as functional. In outline: as §4
Assay [13] has as its system Enterococcus faecalis. Briefly: Antimicrobial activity against vancomycin-resistant Enterococcus faecalis ATCC 51299 assessed as inhibition of bacterial biofilm after 18 hrs by broth microdilution method. The class given is functional. In a few lines:
as §2

The test system of assay [14] is Enterococcus faecium. The assay is described as follows: Antimicrobial activity against vancomycin-resistant Enterococcus faecium isolate EF208 assessed as inhibition of bacterial biofilm after 18 hrs by broth microdilution method. The class given is functional. In outline: as §2
Assay [15] deals with Enterococcus faecium. The assay is described as follows: Antimicrobial activity against vancomycin-resistant Enterococcus faecium isolate 1401 assessed as inhibition of bacterial biofilm after 18 hrs by broth microdilution method. The class given is functional. In a few lines:
as §2

Assay [16] relates to Enterococcus faecium. The assay is described as follows: Antimicrobial activity against vancomycin-resistant Enterococcus faecium isolate F1181 assessed as inhibition of bacterial biofilm after 18 hrs by broth microdilution method. The class given is functional. In a few lines: as §2
The subject of assay [17] is Enterococcus gallinarum. Briefly: Antimicrobial activity against vancomycin-resistant Enterococcus gallinarum isolate 2392 assessed as inhibition of bacterial biofilm after 18 hrs by broth microdilution method. It counts as functional. In a few lines: as §2
Another assay relates to Pseudomonas aeruginosa. Briefly: Antimicrobial activity against Pseudomonas aeruginosa PAO1 assessed as inhibition of bacterial biofilm after 18 hrs by broth microdilution method. It counts as functional. In outline:
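Polystyrene plates with breathable lids in 1× TSB (0.25% glucose), 37°C for 18 h. Biofilms form at the air-liquid interface. Stained with crystal violet, dye eluted with 30% acetic acid, OD read. Compound 2-fold series, final 0.2–100 μM in 2% DMSO. MBIC taken at ≥80% inhibition versus untreated. Geometric mean of ≥3 experiments.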

The test system of assay [18] is Staphylococcus aureus. Briefly: Antimicrobial activity against community-acquired Staphylococcus aureus MW2 on medical grade silicone disk assessed as inhibition of bacterial biofilm after 18 hrs by broth microdilution method. The class given is functional.
The test system of assay [19] is Enterococcus faecalis. Briefly: Antimicrobial activity against vancomycin-resistant Enterococcus faecalis isolate F217 on medical grade silicone disk assessed as inhibition of bacterial biofilm after 18 hrs by broth microdilution method. It counts as functional. In outline: as §3
The test system of assay [20] is Enterococcus gallinarum. Briefly: Antimicrobial activity against vancomycin-resistant Enterococcus gallinarum isolate 2392 on medical grade silicone disk assessed as inhibition of bacterial biofilm after 18 hrs by broth microdilution method. It counts as functional. In a few lines: as §3
The test system of assay [21] is Staphylococcus aureus. Briefly: Antimicrobial activity against Staphylococcus aureus ATCC 35556 assessed as inhibition of bacterial biofilm formation after 18 hrs by broth microdilution method in presence of 5 ug/ml fibronectin. It counts as functional. In a few lines:
as §1

Assay [22] relates to Staphylococcus aureus. The assay is described as follows: Antimicrobial activity against Staphylococcus aureus NCTC 8325 on medical grade silicone disk assessed as inhibition of bacterial biofilm after 18 hrs by broth microdilution method.
Assay [23] has as its system Staphylococcus aureus. The assay is described as follows: Antimicrobial activity against community acquired methicillin-resistant Staphylococcus aureus isolate 24102 assessed as inhibition of bacterial biofilm after 18 hrs by broth microdilution method. The class given is functional. In a few lines:
as §2

Assay [24] relates to Staphylococcus aureus. The assay is described as follows: Antimicrobial activity against community acquired methicillin-resistant Staphylococcus aureus isolate 49404 assessed as inhibition of bacterial biofilm after 18 hrs by broth microdilution method. The class given is functional. In a few lines:
as §2

Assay [25] deals with Staphylococcus aureus. Briefly: Antimicrobial activity against Staphylococcus aureus ATCC 35556 assessed as inhibition of primary adhesion of bacterial biofilm to polystyrene surface under static condition pretreated with 4 times compound MBIC for 30 mins measured after 30 mins by fluorescence emission using BaclLight Live Dead stain. It counts as functional. In outline: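 PBS suspension of mid-log S. aureus ATCC 35556 exposed to compound in tubes for 30 min at 37°C. Cells centrifuged to remove free compound and resuspended in PBS at the original density. They were then placed on tissue culture-treated polystyrene for 30 min at 37°C. Wells washed, BacLight Live/Dead fluorescence read (ex 485, em 530 nm). Fraction adherent calculated versus untreated.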

As to `CCOc1cc(/C=C2\SC(=S)N(c3cccc(F)c3)C2=O)ccc1O`, the MBIC in the assay with Staphylococcus aureus [1] came to 6.25 µM; with Staphylococcus aureus [2] it was 6.25 µM; in the assay on Staphylococcus aureus [3] it was 6.25 µM; in the assay on Enterococcus faecalis [4] it was 63 µM; in the assay on Enterococcus faecalis [5], 63 µM; in the assay with Staphylococcus aureus [7], 8.8 µM. The MBIC came to 10.5 µM with Staphylococcus aureus [8]; 25 µM with Staphylococcus aureus [9]; 19.8 µM with Staphylococcus aureus [10]; 50 µM in assay [11]; 59.5 µM in assay [12]; 25 µM in the assay with Enterococcus faecalis [13]. In addition, the MBIC in the assay with Enterococcus faecium [14] is 50 µM; in the assay on Enterococcus faecium [15], “>=100 uM”; with Enterococcus faecium [16], “>=100 uM”; with Enterococcus gallinarum [17], 50 µM; with Pseudomonas aeruginosa, “>=100 uM”; in the assay on Staphylococcus aureus [21] it was 6.25 µM. For the same molecule, the MBIC90 entry in the assay on Enterococcus faecalis [6] was “>=100 uM”; in the assay on Staphylococcus aureus [18] it was 70.7 µM; in the assay on Enterococcus faecalis [19], “>=100 uM”; with Enterococcus gallinarum [20], “>=100 uM”; in the assay on Staphylococcus aureus [22], 70.7 µM.
Take `C=CCOc1cc(/C=C2\SC(=S)N(c3ccc(F)cc3)C2=O)ccc1O`: the MBIC in the assay with Staphylococcus aureus [1] is 3.125 µM; with Staphylococcus aureus [2], 3.125 µM; in the assay with Staphylococcus aureus [3], 3.125 µM; in the assay with Enterococcus faecalis [4], 35.4 µM; in the assay on Staphylococcus aureus [7], 8.8 µM; in the assay with Staphylococcus aureus [9] it was 14.9 µM. The MBIC turned out to be 100 µM in the assay on Staphylococcus aureus [23]; 15.7 µM with Staphylococcus aureus [24]; 12.5 µM in assay [11]; 70.7 µM in assay [12]; 35.4 µM in the assay with Enterococcus faecium [14]; 79.4 µM in the assay with Enterococcus faecium [15]. Further, the MBIC entry in the assay with Enterococcus faecium [16] was “>=100 uM”; with Enterococcus gallinarum [17], “>=100 uM”; in the assay with Pseudomonas aeruginosa, “>=100 uM”; in the assay with Staphylococcus aureus [21], 3.125 µM. Besides, the MBIC90 in the assay on Enterococcus faecalis [5], with Staphylococcus aureus [18], with Enterococcus gallinarum [20] and in the assay with Staphylococcus aureus [22] was 100 µM each time.
For the molecule `CCOc1cc(/C=C2\SC(=S)N(c3cccnc3)C2=O)ccc1O`, the MBIC in the assay with Staphylococcus aureus [1] was found to be 12.5 µM; in the assay with Staphylococcus aureus [2], 12.5 µM; with Staphylococcus aureus [3], 12.5 µM; in the assay with Enterococcus faecalis [4] it was 21 µM; with Staphylococcus aureus [8], 14.9 µM; in the assay on Staphylococcus aureus [9], 12.5 µM. For the same molecule, the MBIC in the assay with Staphylococcus aureus [23] amounted to 19.8 µM; in the assay on Staphylococcus aureus [10], 25 µM; in the assay with Staphylococcus aureus [24] it was 31.5 µM; in assay [11] it was 17.7 µM; in [12], 25 µM; in the assay on Enterococcus faecalis [13] it was 8.8 µM. The MBIC was 15.7 µM with Enterococcus faecium [14]; 19.8 µM in the assay on Enterococcus faecium [15]; “>=100 uM” with Enterococcus faecium [16]; “>=100 uM” with Pseudomonas aeruginosa; 12.5 µM with Staphylococcus aureus [21]. Also, the MBIC90 worked out at 19.8 µM in the assay with Enterococcus faecalis [5], 25 µM in the assay with Staphylococcus aureus [18] and 25 µM in the assay with Staphylococcus aureus [22]. The “inhibition (INH)” value in the assay with Staphylococcus aureus [25] was “>=80%”.
Consider `CCOc1cc(/C=C2\SC(=S)N(c3ccc(F)cc3)C2=O)ccc1O`, for which the MBIC in the assay with Staphylococcus aureus [1] came to 6.25 µM; with Staphylococcus aureus [2], 3.125 µM; with Staphylococcus aureus [3] it was 6.25 µM; in the assay with Enterococcus faecalis [5], 29.7 µM; in the assay on Staphylococcus aureus [7], 8.8 µM; in the assay on Staphylococcus aureus [8], 10.5 µM. Further, the MBIC with Staphylococcus aureus [9] is 25 µM; with Staphylococcus aureus [10], 31.5 µM; in the assay on Staphylococcus aureus [24], 63 µM; in assay [11], 25 µM; in [12], 50 µM; with Enterococcus faecalis [13] it was 12.5 µM. In addition, the MBIC is 31.5 µM in the assay with Enterococcus faecium [14]; 100 µM in the assay on Enterococcus faecium [15]; “>=100 uM” with Enterococcus faecium [16]; 84.1 µM in the assay on Enterococcus gallinarum [17]; “>=100 uM” in the assay with Pseudomonas aeruginosa; 3.125 µM with Staphylococcus aureus [21]. In addition, the MBIC90 result was “>=100 uM” in the assay with Enterococcus faecalis [6]; 79.4 µM in the assay with Staphylococcus aureus [18]; “>=100 uM” with Enterococcus faecalis [19]; “>=100 uM” in the assay on Enterococcus gallinarum [20]; 79.4 µM in the assay with Staphylococcus aureus [22]. The “inhibition (INH)” value with Staphylococcus aureus [25] was “>=80%”.
